High-throughput results as filed in PubChem.
Most compounds without a hit are left out; they make up all but 1.6% or so of the library.
BB579 growth dn – reduces growth of yeast BB579 in restrictive medium; S. cerevisiae BB579 growth, OD615, 48 h; inhibition, % at 10 µM; actives 0.51% (n = 140,000);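 active = inhibition above a set limit, 3 SD over the mean compound inhibition, cut at about 44% in these data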
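test system = yeast BB579 (DeaD) | buffer or medium = restrictive CSMM-D medium | doses = single compound dose of 10 µM, 0.25% DMSO final | times = 4 h preincubation and 48 h exposure at 30 °C | technique = culture absorbance at 615 nm | benchmarks = amphotericin B 10 µg/mL, positive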
RBBP9 inh – human RBBP9 hydrolase inhibition; O75884; actives 0.2% (n = 220,000); recombinant RBBP9, FP-Rh probe fluorescence polarization; inhibition, % at 7.94 µM;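 active = inhibition above the campaign mean of all tested compounds plus 3 SD, cut at about 14% in these data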;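 also: plate controls were DMSO wells with RBBP9 for no effect and wells lacking RBBP9 protein for full effect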
Target sequence (O75884 whole entry, looked up): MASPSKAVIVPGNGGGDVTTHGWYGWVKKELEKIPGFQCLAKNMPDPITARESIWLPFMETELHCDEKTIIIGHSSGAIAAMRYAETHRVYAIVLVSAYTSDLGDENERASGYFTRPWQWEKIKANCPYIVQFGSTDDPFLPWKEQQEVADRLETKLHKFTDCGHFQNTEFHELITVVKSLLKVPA
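Controls: DMSO-treated enzyme wells and wells lacking RBBP9 | Material: RBBP9 protein | Technique: Fluorescence polarization | Replication: Single well per compound, no replicates | Buffer or medium: Tris-NaCl-Pluronic buffer, pH 8.0 | Timing: 30 min compound preincubation, 45 min probe labeling, 25 °C | Read-out basis: Percent inhibition from mP, scaled between DMSO and no-protein wells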
TbHK1 inh – blocks Trypanosoma brucei hexokinase 1 activity | actives 0.11% (n = 220,000) | inhibition, % at 10 µM | AID 1430 | recombinant TbHK1, G6PDH-coupled NADH A340;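 active = inhibition of 50% or more in the single-dose primary screen; inactive = inhibition below 50%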
p47phox inh – p47phox (human) inhibition | actives 0.53% (n = 220,000) | inhibition, % at 24.7 µM | p47phox/p22phox peptide binding, fluorescence polarization, 2 h | P14598;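 active = inhibition above about 30%, limit read from the data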;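 also: 0% = p47phox with labelled peptide and 100% = labelled peptide alone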
Target sequence (P14598 whole entry, looked up): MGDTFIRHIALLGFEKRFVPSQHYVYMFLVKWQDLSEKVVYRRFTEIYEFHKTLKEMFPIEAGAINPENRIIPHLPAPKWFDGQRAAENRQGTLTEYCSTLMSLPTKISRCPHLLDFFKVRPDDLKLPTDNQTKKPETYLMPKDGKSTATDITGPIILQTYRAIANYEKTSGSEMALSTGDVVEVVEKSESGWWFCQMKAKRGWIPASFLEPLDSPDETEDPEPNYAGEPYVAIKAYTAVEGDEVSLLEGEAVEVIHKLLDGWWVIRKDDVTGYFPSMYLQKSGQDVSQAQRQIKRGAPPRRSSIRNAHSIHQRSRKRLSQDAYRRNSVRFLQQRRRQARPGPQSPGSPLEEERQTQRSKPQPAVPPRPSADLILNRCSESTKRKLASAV
SDO1 yeast rescue – compounds rescuing growth of sdo1-depleted yeast, bone marrow failure model. z-score at 10 µM. S. cerevisiae sdo1-depleted JHY4D growth rescue, OD600 30 h; stronger effect = higher value; pdr5 snq2 efflux-pump mutant strain. actives 0.21% (n = 140,000);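 active = z-score above 3 at both the 24 hr and the 30 hr optical density reads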;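 also: z-score against mean and SD of all compound wells on the same plate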
Yeast lifespan up – yeast lifespan extension; S. cerevisiae growth with nicotinamide, OD615; deaD strain in restrictive glucose medium; actives 0.68% (n = 130,000); AID 775; inhibition of the nicotinamide effect, % at 10 µM;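 active = inhibition above a set limit, placed 3 SD over the median of all compounds, cut at about 26% in these data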;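 also: 0% = nicotinamide-treated wells and 100% = cells grown without nicotinamide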
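System: Modified budding yeast, DeaD strain | Buffer or medium: Restrictive glucose medium | Also added: 1.5 mM nicotinamide | Doses: 10 µM single point, 0.25% DMSO | Schedule: 48 h compound exposure at 30 °C, humidified | Detection: Absorbance at 615 nm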
RBBP9 inh conf – confirmation of human RBBP9 inhibitors; shares compounds with RBBP9 inh; recombinant RBBP9, FP-Rh probe fluorescence polarization; inhibition, % at 7.94 µM; actives 36% (n = 410); AID 1537;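 active = inhibition above the hit cutoff derived for the primary screen, cut at about 15% in these data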;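 also: 0% = RBBP9 with DMSO and 100% = wells lacking RBBP9 protein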
Starred values were filed as active, the others as inactive; nt = not tested or not shown.

SMILES	BB579 growth dn	RBBP9 inh	TbHK1 inh	p47phox inh	SDO1 yeast rescue	Yeast lifespan up	RBBP9 inh conf
CC(C1CC1)N(Cc1ccccc1)C(=S)Nc1ccccc1Cl (stereo not drawn)	nt	-6.7	0.3	1.9	nt	nt	nt
C=CCN1C(=O)C(C)NC1=S (stereo not drawn)	nt	21.8*	-0.8	1.6	nt	nt	-0.7
C=CCn1c(=O)c2c(C)c(C)sc2n2c(Nc3ccc(OC)cc3)nnc12	-15.1	15.6*	-2.4	-14.5	-0.72	-6.6	4.0
COc1ccc(NS(=O)(=O)c2ccc(N3CCOCC3)c(NC(=O)c3ccc(F)cc3)c2)cc1	-34.8	-6.4	28.5	-2.7	-0.58	-0.1	nt
COc1cc(/C=C/c2ccc3c(Br)cc(Br)c(O)c3n2)ccc1O	nt	16.9*	-45.9	8.6	nt	nt	47.3*
c1ccc(CN2CCN(CCCNc3ccc4nnc(-c5ccccc5)n4n3)CC2)cc1	-4.6	-3.7	-5.0	-7.3	1.5	-1.2	nt
O=C(Nc1ccccc1Cl)c1ccc(-n2cccn2)c([N+](=O)[O-])c1	nt	0.6	-7.8	-3.2	nt	nt	nt
CCCN1C(=O)S/C(=C/c2ccc(N3CCOCC3)o2)C1=O	nt	14.5*	-12.4	-260.0	nt	nt	2.4
Cc1ccc(S(=O)(=O)N2CCOCC2)cc1C(=O)c1nccn1C	nt	-9.4	-0.5	-1.5	nt	nt	nt
Cc1cc(=O)n2[nH]c(=O)c(N=Nc3ccccc3)c2[nH]1	-5.5	15.5*	-12.0	-10.8	1.21	-9.6	37.6*
C=CCN=c1scc(-c2ccco2)n1/N=C/c1ccc(O)c(O)c1O	nt	47.9*	-3.0	-10.8	nt	nt	83.5*
CNC(=O)COC(=O)c1cc(F)c(F)cc1Cl	-29.3	5.7	-6.6	2.9	0.81	-3.1	nt
Cc1nn(C(C)C(=O)O)c(=O)c2ccccc12 (stereo not drawn)	nt	17.9*	-3.0	3.0	nt	nt	5.1
COCCNCCCCOc1c(Cl)cc(C)cc1Br	1.1	-5.7	7.1	7.9	0.51	-17.7	nt
O=C(C1COc2ccccc2O1)N1CCCC1 (stereo not drawn)	3.2	15.4*	-6.2	-8.3	-0.15	-8.7	7.4
COc1cccc(CNc2ccc(N3CCCCC3)cc2)c1OC	4.5	14.4*	5.0	-6.2	2.55	-5.8	17.1*
Cn1c(=O)c(NCCO)c2c3c(cccc31)C(=O)c1ccccc1-2	-38.9	63.2*	-11.7	-251.2	-0.23	0.6	74.8*
CC1(C)OC(C)(C)/C(=C/Nc2ccc(O)cc2)C1=O	-8.8	20.0*	-29.2	21.1	0.57	-3.2	9.2
Cc1ccc(OC(C)C(=O)N(Cc2cccs2)C2CCS(=O)(=O)C2)cc1C (stereo not drawn)	nt	-4.5	-6.0	-1.2	nt	nt	nt
CCN(C(=S)Nc1cc(S(=O)(=O)N2CCOCC2)ccc1Cl)c1cccc2ccccc12	-23.0	-7.0	-3.2	-16.0	-0.47	-0.8	nt
CCN1CCN(C(=O)C2(NC(=O)Nc3ccccc3Cl)CCCCC2)CC1	-25.5	15.7*	-4.2	1.6	0.97	nt	2.0
CC(C)NC(=O)CSc1nc(N)c(NC(=O)c2ccco2)c(=O)[nH]1	nt	-0.9	2.2	8.6	nt	nt	nt
COc1ccc(NC(=S)NNc2ccc(S(=O)(=O)Nc3ccccc3C(=O)O)cc2[N+](=O)[O-])cc1	nt	22.2*	-19.5	11.2	nt	nt	14.8*
CCNc1c2c3c(cccc3n(C)c1=O)C(=O)c1ccccc1-2	-2.2	22.0*	-6.6	-214.6	-1.17	-16.3	36.9*
CN(C(=O)Nc1cccc(C(F)(F)F)c1)C1CCCCC1	nt	0.1	-7.7	-2.0	nt	nt	nt
SMILES	BB579 growth dn	RBBP9 inh	TbHK1 inh	p47phox inh	SDO1 yeast rescue	Yeast lifespan up	RBBP9 inh conf
O=C(O)c1c[nH]c2ccc(F)cc2c1=O	nt	-0.1	-1.3	0.8	nt	nt	nt
CN(C)S(=O)(=O)c1cccc(NC(=S)Nc2cccc3cnccc23)c1	nt	19.2*	-8.5	-5.9	nt	nt	7.2
CCCCNc1c2c3c(cccc3n(C)c1=O)C(=O)c1ccccc1-2	-40.4	24.0*	-8.9	-58.7	-1.31	7.0	30.5*
COc1ccc(OCc2nn3c(-c4ccccn4)nnc3s2)cc1	-60.9	14.7*	-7.3	-11.0	-0.07	-12.2	0.6
CC1/C(=N/O)CC(c2ccccc2)NC1c1ccccc1 (stereo not drawn)	1.0	-0.5	-2.5	-6.7	0.1	-2.6	nt
CCNS(=O)(=O)c1ccc(NC(=O)Cn2cc([N+](=O)[O-])cn2)cc1	nt	-5.1	-2.7	-10.0	nt	nt	nt
O=C(COC(=O)/C=C/c1cccs1)Nc1nc(-c2cccc(Br)c2)cs1	nt	16.6*	-5.2	-41.3	nt	nt	27.2*
CCOc1ccc(-c2cc(N3C(=O)Nc4ccccc4N3O)on2)cc1	-7.7	16.2*	-1.9	-10.1	2.14	-6.3	4.1
CCOC(=O)c1sc(-c2ccccn2)nc1C	nt	-3.6	-12.1	-6.6	nt	nt	nt
O=C(O)c1cccc(NC(=O)c2ccc3c(c2)C(=O)N(CC2CCCO2)C3=O)c1 (stereo not drawn)	-31.9	-3.2	-4.4	-2.9	0.91	-3.9	nt
Cc1[nH]c(=O)[nH]c(=O)c1CSCC(=O)OCC(=O)c1ccc(Br)cc1	nt	-6.9	-1.9	-8.3	nt	nt	nt
CC(=O)c1cccc(NC(=O)COC(=O)C2=COCCO2)c1	nt	-5.6	-3.0	0.0	nt	nt	nt
COc1cc(/C=N/NC(=O)CSc2n[nH]c(=O)[nH]c2=O)cc(OC)c1O	nt	-6.1	-16.2	-8.6	nt	nt	nt
O=C(O)CN1CCN(Cc2ccccc2Cl)C1=O	nt	15.6*	-7.5	nt	nt	nt	2.3
Cc1ccc(SCCC(=O)OCC(=O)NCC2CCCCC2)cc1	nt	-6.2	10.6	-5.9	nt	nt	nt
COC(=O)c1c(-c2ccc(F)cc2)csc1NC(=O)c1ccco1	-29.6	5.5	-16.5	-7.3	0.08	4.7	nt
COCCn1c(-c2ccc(-c3ccc([N+](=O)[O-])cc3Br)o2)nc2c1c(=O)[nH]c(=O)n2CC(C)C	nt	-9.5	-5.6	-38.2	nt	nt	nt
COc1cc(-c2ccc(Nc3ccccc3C(=O)O)c(OC)c2)ccc1Nc1ccccc1C(=O)O	nt	24.3*	-16.2	-2.0	nt	nt	45.6*
O=C(CSc1nncn1-c1cccnc1)N(c1ccccc1)c1ccccc1	nt	-11.4	5.5	-3.3	nt	nt	nt
CS(=O)(=O)n1nc(-c2ccc(Cl)cc2)nc1N	nt	-1.5	1.6	2.2	nt	nt	nt
COCCOC(=O)C1=C(C)NC(=O)N(C(C)=O)C1c1ccc(Cl)cc1 (stereo not drawn)	-2.6	15.1*	2.1	-1.8	-0.15	-8.9	7.7
CCOC(=O)c1cc(-c2ccc(C)cc2)n(CCC(=O)NCCCOC)c1C	21.5	15.2*	-8.0	-13.3	0.82	-7.6	1.9
COc1ccc(OC)c(CCNC(=O)Cn2cccc2C(=O)c2ccccc2C)c1	nt	15.2*	-5.6	-2.3	nt	nt	-0.5
CC1=NN(c2ccccc2)C(=O)C1C=Nc1ccc(N(C)C)cc1 (stereo not drawn)	nt	19.0*	-26.2	-2.6	nt	nt	15.0*
Cn1c(=O)c(NCCc2ccccc2)c2c3c(cccc31)C(=O)c1ccccc1-2	-37.7	108.6*	0.4	-251.2	-0.86	-5.3	144.1*
